≈ marks a conversion by molar mass, not a printed value. Calls of active or inactive are those of the source. No cut-off for these calls is given here.
Legend:
Staphylococcus aureus [1] = test: Bacteriostatic activity against Staphylococcus aureus Mu3 after 24 hrs; type: functional; details: Mu3, 24 h
Method in brief: (§1)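 Broth microdilution MIC per CLSI guidance in LB, 37 °C, shaking 250 rpm, 24 hr; run in triplicate in three separate experiments. MIC taken as lowest inhibitor concentration with no growth. Compounds from DMSO stocks; untreated controls carry equal DMSO.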

Staphylococcus aureus [2] = test: Bacteriostatic activity against MepA deficient Staphylococcus aureus K2908; type: functional; method in brief: as §1
Staphylococcus aureus [3] = test: Bacteriostatic activity against Staphylococcus aureus K2068 overexpressing MepA; type: functional; method in brief: as §1
Staphylococcus aureus [4] = test: Bactericidal activity against Methicillin sensitive Staphylococcus aureus ATCC 6538 assessed as CFU reduction at 30 uM for 1 hr; type: functional
Method in brief: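 Log-phase LB cultures (OD600 ≈ 0.5) mixed with a range of inhibitor concentrations, shaken at 1,000 rpm, 37 °C, 1 hr, under normal room light. Cultures serially diluted in LB, plated on LB agar, incubated overnight at 37 °C. CFU counted; bactericidal effect taken as CFU reduction versus untreated control.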

Staphylococcus aureus [5] = test: Bacteriostatic activity against Staphylococcus aureus Newman after 24 hrs; type: functional; method in brief: as §1
[6] = biological target: T1, Protein translocase subunit SecA 1 (Staphylococcus aureus (strain NCTC 8325)) (UniProt O06446); test: Non-competitive inhibition of Staphylococcus aureus ATCC 35556 SecA1 liposomal ATPase activity in Xenopus laevis oocytes incubated for 3 hrs measured by Lineweaver-Burk plot analysis; type: cell-based
T1 sequence (whole entry): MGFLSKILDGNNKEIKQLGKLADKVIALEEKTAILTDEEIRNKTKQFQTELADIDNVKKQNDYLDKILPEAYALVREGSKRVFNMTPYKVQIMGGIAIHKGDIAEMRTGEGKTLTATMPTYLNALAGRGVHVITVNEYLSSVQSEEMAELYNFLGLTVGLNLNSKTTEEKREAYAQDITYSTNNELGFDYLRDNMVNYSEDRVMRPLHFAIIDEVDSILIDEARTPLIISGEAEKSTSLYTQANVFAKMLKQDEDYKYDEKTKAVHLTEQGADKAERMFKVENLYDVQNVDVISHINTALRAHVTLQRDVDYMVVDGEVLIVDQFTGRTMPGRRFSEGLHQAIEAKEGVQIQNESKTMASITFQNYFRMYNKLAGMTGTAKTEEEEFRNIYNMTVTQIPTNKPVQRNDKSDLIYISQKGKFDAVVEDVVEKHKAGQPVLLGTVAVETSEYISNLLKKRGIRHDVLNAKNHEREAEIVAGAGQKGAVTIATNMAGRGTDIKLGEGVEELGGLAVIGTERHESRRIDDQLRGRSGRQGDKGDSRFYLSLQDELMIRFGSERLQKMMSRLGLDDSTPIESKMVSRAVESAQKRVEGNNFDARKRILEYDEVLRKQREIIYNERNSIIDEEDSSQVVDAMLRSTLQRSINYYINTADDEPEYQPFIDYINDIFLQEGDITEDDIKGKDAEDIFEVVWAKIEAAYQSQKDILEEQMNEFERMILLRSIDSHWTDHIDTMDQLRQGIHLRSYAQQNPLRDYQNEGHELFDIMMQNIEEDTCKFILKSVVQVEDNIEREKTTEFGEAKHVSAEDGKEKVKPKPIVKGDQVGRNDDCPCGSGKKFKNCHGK
Method in brief: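 SaSecA1-liposome plus proOmpA co-injected into Xenopus oocytes at varying ATP and inhibitor concentrations, incubated 3 hr at 23 °C, ion current recorded 1 min; n = 9-10. Inhibition mode assessed across ATP levels.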

[7] = biological target: T1, Protein translocase subunit SecA 1 (Staphylococcus aureus (strain NCTC 8325)); test: Inhibition of Staphylococcus aureus SecA1 assessed as reduction in secretion of alpha-hemolysin at 10 uM by Western blot analysis
Method in brief: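 S. aureus Mu50 grown in LB at 37 °C; inhibitor added at mid-log phase and cultures sampled at several time points. Supernatants separated by centrifugation, filtered 0.45 μm, and probed by Western blot with antibodies to α-hemolysin, TSST-1 or enterotoxin B.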

Staphylococcus aureus [8] = test: Bacteriostatic activity against Staphylococcus aureus Mu50 after 24 hrs; type: functional; details: Mu50, 24 h
Method in brief: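 Broth microdilution per CLSI guidelines in LB. Inhibitor added to dilute early-log culture (OD600 ≈ 0.05), 37 °C, 250 rpm, 24 hrs. Run in triplicate in three separate experiments. MIC read as the lowest concentration with no growth.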

Staphylococcus aureus [9] = test: Bacteriostatic activity against wild type Staphylococcus aureus 8325-4; type: functional; method in brief: as §1
Staphylococcus aureus [10] = test: Potency index, ratio of MIC for tetracycline to MIC for test compound against Methicillin resistant Staphylococcus aureus; type: functional
Staphylococcus aureus [11] = test: Bactericidal activity against Methicillin resistant Staphylococcus aureus Mu50 assessed as CFU reduction at 30 uM for 1 hr; type: functional
Method in brief: (§2)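 Log-phase Mu50 cultures (OD600 ≈ 0.5) mixed with a range of inhibitor concentrations, shaken 1,000 rpm at 37 °C for 1 hr under normal room light. Cultures then serially diluted in LB, plated on LB agar and incubated overnight at 37 °C. Activity expressed as reduction in CFU relative to untreated control containing matching DMSO.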

Staphylococcus aureus [12] = test: Potency index, ratio of MIC for rifampicin to MIC for test compound against Methicillin resistant Staphylococcus aureus; type: functional
Staphylococcus aureus [13] = test: Potency index, ratio of MIC for ampicillin to MIC for test compound against Methicillin resistant Staphylococcus aureus; type: functional
Staphylococcus aureus [14] = test: Bactericidal activity against Methicillin resistant Staphylococcus aureus Mu50 assessed as CFU reduction for 1 hr; type: functional, organism-based; method in brief: as §2
Staphylococcus aureus [15] = test: Potency index, ratio of MIC for polymyxin B to MIC for test compound against Methicillin resistant Staphylococcus aureus; type: functional
Staphylococcus aureus [16] = test: Potency index, ratio of MIC for erythromycin to MIC for test compound against Methicillin resistant Staphylococcus aureus; type: functional
Staphylococcus aureus [17] = test: Potency index, ratio of MIC for vancomysin to MIC for test compound against Methicillin resistant Staphylococcus aureus; type: functional
Staphylococcus aureus [18] = test: Effect on general protein synthesis in Staphylococcus aureus Mu50 at 10 uM measured within 15 hrs; type: ADME, organism-based; details: in vivo
[19] = biological target: T2, Protein translocase subunit SecA 1 (Staphylococcus aureus (strain NCTC 8325), UniProt O06446); test: Inhibition of Staphylococcus aureus ATCC 35556 SecA1 liposome dependent proOmpA translocation incubated for 1.5 hrs measured by Western blot analysis
T2 sequence (O06446 whole entry): T1 sequence (whole entry)
Method in brief: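 Per 0.1 ml: 50 mM Tris-HCl pH 7.6, 20 mM NH4Cl, 25 mM KCl, 2 mM Mg(OAc)2, ATP-regenerating system, 1.5 μg SaSecA1, 100 ng SecB, 120 ng proOmpA, 120 μg liposomes, with varying inhibitor; 30 °C, 1.5 hr. Translocated proOmpA scored as proteinase K-protected, quantified by Western blot; n = 3.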

Work on `CCCCCCC1c2ccc(O)cc2Oc2cc(O)ccc21` yielded an MIC (Staphylococcus aureus [1]) of 4 mg/L (≈ 13.4 µM), an MIC (Staphylococcus aureus [2]) of 4 mg/L (≈ 13.4 µM) and an MIC (Staphylococcus aureus [3]) of 4 mg/L (≈ 13.4 µM). For the same compound, the Activity (Staphylococcus aureus [4]) was 2 log10CFU/ml, the MIC (Staphylococcus aureus [5]) was 4 mg/L (≈ 13.4 µM) and the inhibition [6] was “Active”. The inhibition [7] was “Active”, the MIC (Staphylococcus aureus [8]) was 4 mg/L (≈ 13.4 µM) and the MIC (Staphylococcus aureus [9]) was 4 mg/L (≈ 13.4 µM). The Ratio (Staphylococcus aureus [10]) was 7, the Activity (Staphylococcus aureus [11]) was greater than 3 log10CFU/ml and the Ratio (Staphylococcus aureus [12]) was 250. For the same compound, the Ratio (Staphylococcus aureus [13]) was 250, the Activity (Staphylococcus aureus [14]) was “Dose-dependent effect” and the Ratio (Staphylococcus aureus [15]) was 7. For the same compound, the Ratio (Staphylococcus aureus [16]) was 250, the Ratio (Staphylococcus aureus [17]) was 2 and the Activity (Staphylococcus aureus [18]) was “Non-toxic”. For the same compound, the IC50 [19] was 4 µM.

— ChEMBL document CHEMBL3734668, “Evaluation of small molecule SecA inhibitors against methicillin-resistant Staphylococcus aureus” (Bioorg Med Chem, 2015)
